Measured values published in ChEMBL document CHEMBL1137554, “Synthesis and biological evaluation of novel cytotoxic azanaphthoquinone annelated pyrrolo oximes” (Bioorg Med Chem Lett, 2007).
Activity calls are given as the source filed them. The calls are words filed in the database; no cut-off is given here.

What was measured:
SF-268 = assay: Cytotoxicity against SF268 cells after 48 hrs by XTT assay; assay type: functional, cell-based, Homo sapiens; conditions: for Activity: Homo sapiens
Method in brief: (§1)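 XTT tetrazolium proliferation assay with 48 h compound exposure. IC50 was obtained by nonlinear regression from at least two independent experiments and reported as mean ± standard deviation.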

[1] = Cytotoxicity against KB/HeLa cells after 48 hrs by XTT assay; assay type: functional, cell-based, Homo sapiens; method in brief: as §1
NCI-H460 = assay: Cytotoxicity against NCIH460 cells after 48 hrs by XTT assay; assay type: functional, cell-based, Homo sapiens; conditions: for Activity: Homo sapiens; method in brief: as §1
SK-OV-3 = assay: Cytotoxicity against SKOV3 cells after 48 hrs by XTT assay; assay type: functional, cell-based, Homo sapiens; conditions: for Activity: Homo sapiens; method in brief: as §1
[2] = (§2) Cytotoxicity against RKOp27 cells after 48 hrs by XTT assay; assay type: functional, cell-based, Homo sapiens; method in brief: as §1
[3] = Cytotoxicity against KB/HeLa cells at 3.16 ug/ml after 48 hrs by XTT assay; assay type: functional; conditions: Homo sapiens
RKOp27 = assay: as §2; assay type: functional, cell-based; conditions: Homo sapiens; method in brief: as §1
L1210 [4] = assay: Cytotoxicity against vincristine-resistant L1210 cells by XTT assay; assay type: functional, Mus musculus; method in brief: as §1
L1210 [5] = assay: Cytotoxicity against L1210 cells by XTT assay; assay type: functional, Mus musculus; method in brief: as §1
[6] = Cytotoxicity against multidrug resistant LT12 cells by XTT assay; assay type: functional, Rattus norvegicus; method in brief: as §1
P388 [7] = assay: Cytotoxicity against adriamycin-resistant P388 Cells by XTT assay; assay type: functional, Mus musculus; method in brief: as §1
[8] = Cytotoxicity against LT12 cells by XTT assay; assay type: functional, Rattus norvegicus; method in brief: as §1
P388 [9] = assay: Cytotoxicity against P388 cells by XTT assay; assay type: functional, Mus musculus; method in brief: as §1
[10] = Cell cycle arrest at G2/M phase in KB/HeLa cells after 24 hrs; assay type: functional, cell-based; conditions: Homo sapiens
Method in brief: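 KB/HeLa cells were exposed to several concentrations for 24 h alongside untreated reference cells. They were then stained with propidium iodide and analysed by flow cytometry for cell-cycle phase distribution.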

U-937 [11] = assay: (§3) Effect on apoptosis in U937 cells assessed as increase in caspase 3 activation at <=10 uM after 24 hrs; assay type: functional, cell-based; conditions: Homo sapiens
Method in brief: (§4)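 U937 cells were treated for 24 h at up to 10 μM. Caspase 3/7 activity was then measured by cleavage of a DEVD rhodamine-110 substrate.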

U-937 [12] = assay: as §3; assay type: functional, cell-based; conditions: Homo sapiens; method in brief: as §4; remark: listed apart in the source

| Compound | IC50 (SF-268) | IC50 [1] | IC50 (NCI-H460) | IC50 (SK-OV-3) | IC50 [2] | Activity (SF-268) | inhibition at 3.16 µg/mL [3] | Activity (NCI-H460) | Activity (RKOp27) | Activity (SK-OV-3) | other results |
| --- | --- | --- | --- | --- | --- | --- | --- | --- | --- | --- | --- |
| CN(C)CCn1ccc2c1C(=O)c1cnccc1/C2=N/O | > 12 µmol | > 12 µmol | > 12 µmol | > 12 µmol | > 12 µmol |  |  |  |  |  |  |
| CN(C)CCn1cc2c(c1)C(=O)c1cnccc1C2=O |  |  |  | Not Active |  | inactive | < 50% | inactive | inactive |  |  |
| COc1cccc2c1C(=O)c1c(O)c3c(c(O)c1C2=O)C[C@@](O)(C(=O)CO)C[C@@H]3O[C@H]1C[C@H](N)[C@H](O)[C@H](C)O1 [DOXORUBICIN] |  |  |  |  |  |  |  |  |  |  | Activity (L1210 [4]): >3.4 µM; Activity (L1210 [5]): 0.221 µM; Activity [6]: >3.4 µM; Activity (P388 [7]): >3.4 µM; Activity [8]: 0.031 µM; Activity (P388 [9]): 0.52 µM |
| CN(C)CCn1cc2c(c1)/C(=N\O)c1ccncc1C2=O |  |  |  |  |  | inactive | < 50% | inactive | inactive | inactive |  |
| CC(=O)O[C@H]1C(=O)[C@@]2(C)[C@H]([C@H](OC(=O)c3ccccc3)[C@]3(O)C[C@H](OC(=O)[C@H](O)[C@@H](NC(=O)c4ccccc4)c4ccccc4)C(C)=C1C3(C)C)[C@]1(OC(C)=O)CO[C@@H]1C[C@@H]2O [PACLITAXEL] |  |  |  |  |  |  |  |  |  |  | Activity (L1210 [4]): >3.4 µM; Activity (L1210 [5]): 0.052 µM; Activity [6]: 0.368 µM; Activity (P388 [7]): >3.4 µM; Activity [8]: 0.005 µM; Activity (P388 [9]): 0.038 µM |
| CCOC(=O)CO/N=C1/c2ccncc2C(=O)c2c1ccn2CCN(C)C | > 12 µmol | > 12 µmol | > 12 µmol | > 12 µmol | > 12 µmol |  |  |  |  |  |  |
| CN(C)CCO/N=C1/c2ccncc2C(=O)c2c1ccn2CCN(C)C | 1.23 µmol | 0.67 µmol | 0.23 µmol | 0.94 µmol | 0.41 µmol |  |  |  |  |  | Activity (L1210 [4]): 0.11 µM; Activity [10]: Active; Activity (L1210 [5]): 0.05 µM; Activity [6]: 0.07 µM; Activity (P388 [7]): 0.4 µM; Activity [8]: 0.03 µM; Activity (U-937 [11]): Active; Activity (U-937 [12]): Active; Activity (P388 [9]): 0.02 µM |
| CN(C)CCn1cc2c(c1)/C(=N\OCCO)c1ccncc1C2=O |  |  |  |  |  | inactive | < 50% | inactive | inactive | inactive |  |
| CN(C)CCn1ccc2c1C(=O)c1cnccc1/C2=N/OCCO | 1.39 µmol | 0.66 µmol | 0.13 µmol | 0.48 µmol | 0.17 µmol |  |  |  |  |  | Activity (L1210 [4]): 0.16 µM; Activity [10]: Active; Activity (L1210 [5]): 0.07 µM; Activity [6]: 0.16 µM; Activity (P388 [7]): 0.5 µM; Activity [8]: 0.04 µM; Activity (U-937 [11]): Active; Activity (U-937 [12]): Active; Activity (P388 [9]): 0.02 µM |
| CO/N=C1/c2ccncc2C(=O)c2cn(CCN(C)C)cc21 |  |  |  |  |  | inactive | < 50% | inactive | inactive | inactive |  |
| CCOC(=O)CO/N=C1/c2ccncc2C(=O)c2cn(CCN(C)C)cc21 |  |  |  |  |  | inactive | < 50% | inactive | inactive | inactive |  |
| CN(C)CCn1ccc2c1C(=O)c1cnccc1C2=O | 4.71 µmol | 11.04 µmol | 3.84 µmol | 13.87 µmol | 2.35 µmol |  |  |  |  |  |  |
| CN(C)CCO/N=C1/c2ccncc2C(=O)c2cn(CCN(C)C)cc21 |  |  |  |  |  | inactive | < 50% | inactive | inactive | inactive |  |
| CO/N=C1/c2ccncc2C(=O)c2c1ccn2CCN(C)C | 2.43 µmol | 1.21 µmol | 0.79 µmol | 2.24 µmol | 1.16 µmol |  |  |  |  |  |  |
